Results from ChEMBL document CHEMBL5338721, “Alkyl-substituted N-methylaryl-N'-aryl-4-aminobenzamides: A new series of small molecule inhibitors for Wip1 phosphatase” (Eur J Med Chem, 2022).
Activity calls are given as the source filed them. No cut-off for these calls is given here.

Key:
Protein phosphatase 1D = biological target: T1, Protein phosphatase 1D (Homo sapiens, UniProt O15297); assay: Inhibition of recombinant human Wip1 (1 to 420 residues) using human ATM phosphopeptide (AFEEG-pS-QSTTIGY) as substrate incubated for 7 mins by Bio-mol green assay
T1 sequence (O15297 whole entry): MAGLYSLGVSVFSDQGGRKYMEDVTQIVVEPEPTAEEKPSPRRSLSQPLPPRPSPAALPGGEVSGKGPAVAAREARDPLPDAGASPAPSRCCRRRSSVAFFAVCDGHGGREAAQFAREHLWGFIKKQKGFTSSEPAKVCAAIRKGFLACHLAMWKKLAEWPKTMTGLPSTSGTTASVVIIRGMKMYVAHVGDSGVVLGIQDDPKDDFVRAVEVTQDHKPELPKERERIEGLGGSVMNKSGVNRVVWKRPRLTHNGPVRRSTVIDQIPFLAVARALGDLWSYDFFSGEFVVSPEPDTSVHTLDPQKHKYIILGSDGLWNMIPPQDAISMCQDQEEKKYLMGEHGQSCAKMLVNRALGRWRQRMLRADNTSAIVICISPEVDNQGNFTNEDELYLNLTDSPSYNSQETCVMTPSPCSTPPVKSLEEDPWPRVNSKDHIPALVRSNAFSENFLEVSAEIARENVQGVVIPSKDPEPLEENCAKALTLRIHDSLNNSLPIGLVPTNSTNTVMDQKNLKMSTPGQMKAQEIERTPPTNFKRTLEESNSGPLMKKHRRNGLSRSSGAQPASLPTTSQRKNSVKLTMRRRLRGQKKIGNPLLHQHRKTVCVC
How it was run: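 Released phosphate read by Biomol Green against phosphate standard curve; normalized to no-inhibitor (100%) and no-enzyme (0%). Screen at 100 μM; 9–10-point dose-response in triplicate, logistic fit for IC50 and Hill coefficient.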

[1] = biological target: T2, Protein phosphatase 1D (Homo sapiens) (UniProt O15297); assay: Inhibition of recombinant human Wip1 (1 to 420 residues) using human ATM phosphopeptide (AFEEG-pS-QSTTIGY) as substrate at 100 uM incubated for 7 mins by Bio-mol green assay relative to control
T2 sequence (whole entry): T1 sequence (O15297 whole entry)
How it was run: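 Recombinant Wip1 (1–420) with 100 μM ATM phosphopeptide in 50 mM Tris·HCl pH 7.5 buffer with 30 mM MgCl₂, 7 min at 30 °C. Compound given at a single 100 μM concentration. Released phosphate quantified by Biomol Green with a phosphate standard curve. Percent inhibition taken from activity normalized to no-inhibitor (100%) and no-enzyme (0%) controls.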

[2] = biological target: T2, Protein phosphatase 1D (Homo sapiens); assay: Inhibition of recombinant human Wip1 (1 to 420 residues) using human ATM phosphopeptide (AFEEG-pS-QSTTIGY) as substrate at 100 uM incubated for 7 mins by Bio-mol green assay
How it was run: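 Purified recombinant Wip1 (1–420) incubated with compound and 100 μM ATM phosphopeptide for 7 min at 30 °C. Buffer: 50 mM Tris·HCl pH 7.5, EGTA, DTT, CHAPS, 0.1 mg/mL BSA, 30 mM MgCl₂. Phosphate measured by Biomol Green against a standard curve and normalized to no-inhibitor (100%) and no-enzyme (0%). Dose-response used 9–10 points, each in triplicate. IC50 from logistic fit (standard, or variable-slope giving a Hill coefficient).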

[3] = biological target: T3, Protein phosphatase 1A (Homo sapiens) (UniProt P35813); assay: Inhibition of PPM1A (unknown origin) using human p38alpha phosphopeptide as substrate upto 100 uM incubated for 7 mins by Biomol green assay
T3 sequence (whole entry): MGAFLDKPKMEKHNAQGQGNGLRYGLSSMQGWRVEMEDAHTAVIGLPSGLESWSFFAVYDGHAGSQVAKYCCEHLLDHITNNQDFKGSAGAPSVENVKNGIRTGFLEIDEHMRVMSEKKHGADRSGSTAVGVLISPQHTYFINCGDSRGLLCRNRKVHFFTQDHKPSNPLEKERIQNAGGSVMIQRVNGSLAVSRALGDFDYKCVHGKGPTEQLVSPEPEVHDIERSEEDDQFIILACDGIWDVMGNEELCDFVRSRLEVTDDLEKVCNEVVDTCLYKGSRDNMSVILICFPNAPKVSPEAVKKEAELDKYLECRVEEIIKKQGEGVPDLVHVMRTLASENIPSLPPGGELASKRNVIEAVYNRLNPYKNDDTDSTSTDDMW
How it was run: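 Substrate: 100 μM p38α (175–185, 180pT) phosphopeptide, mixed with compound or DMSO, then 8 nM PPM1A added. Buffer: 50 mM Tris·HCl pH 7.5, 0.1 mM EGTA, 1 mM DTT, 1 mM CHAPS, 0.1 mg/mL BSA, 30 mM MgCl₂. Incubation: 7 min at 30 °C. Stopped with Biomol Green, 20 min colour development at room temperature. Released phosphate read at 620 nm against a phosphate standard curve. Compounds tested up to 100 μM.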

Compound	IC50 (Protein phosphatase 1D)	other results
O=C(Nc1cccc(F)c1)c1cccc(CNc2ccc(C(=O)Nc3cccc(OP(=O)(O)O)c3)cc2CC2CCCCC2)c1	20.8 µM	–
Nc1ccccc1CCC1CCCCC1	–	inhibition [1]: 3%
O=C(NCCCO)C1CCCCC1	–	inhibition [2]: inactive
O=C(CC1CCCCC1)NCCCO	–	inhibition [2]: inactive
O=C(Nc1cccc(OP(=O)(O)O)c1)c1ccc(NCc2ccc(-c3cccc(Cl)c3)cc2)c(CC2CCCCC2)c1	48 µM	–
O=C(Nc1cccc(Cl)c1)c1cccc(CNc2ccc(C(=O)Nc3cccc(OP(=O)(O)O)c3)cc2CC2CCCCC2)c1	3.8 µM	inhibition [3]: inactive
O=C(NCCc1ccc(OP(=O)(O)O)cc1)c1ccc(NC(=O)c2ccc(F)cc2)c(CC2CCCCC2)c1	36 µM	–
O=C(CCCCC1CCCCC1)NCCCO	–	inhibition [1]: 4%
O=C(Nc1cccc(Cl)c1)c1cccc(C(=O)Nc2ccc(C(=O)Nc3cccc(OP(=O)(O)O)c3)cc2CC2CCCCC2)c1	7.3 µM	inhibition [3]: inactive
O=C(Nc1cccc(Cl)c1)c1cccc(CNc2ccc(C(=O)Nc3cccc(OP(=O)(O)O)c3)cc2C2CC3CCC2C3)c1 (stereo not given)	24.7 µM	–
Nc1ccc(C(=O)Nc2cccc(OP(=O)(O)O)c2)cc1CC1CCCCC1	330 µM	–
O=C(Nc1ccc2c(c1)OCO2)c1cccc(CNc2ccc(C(=O)Nc3cccc(OP(=O)(O)O)c3)cc2CC2CCCCC2)c1	35.2 µM	–
COc1ccc(CNc2ccc(C(=O)Nc3cccc(OP(=O)(O)O)c3)cc2CC2CCCCC2)cc1	37 µM	–
O=C(Nc1cccc(OP(=O)(O)O)c1)c1ccc(NCc2ccc3ccccc3c2)c(CC2CCCCC2)c1	274 µM	–
O=C(O)c1cccc(CNc2ccccc2CC2CCCCC2)c1	74.8 µM	–
O=C(Nc1cccc(Cl)c1)c1ccc(CNc2ccc(C(=O)Nc3cccc(OP(=O)(O)O)c3)cc2CC2CCCCC2)cc1	11.1 µM	–
O=C(Nc1cccc(OP(=O)(O)O)c1)c1ccc(NCc2cc3ccccc3o2)c(CC2CCCCC2)c1	21.4 µM	–
O=C(Nc1cccc(Cl)c1)c1cccc(CNc2ccc(C(=O)Nc3cccc(OP(=O)(O)O)c3)cc2CCC2CCCCC2)c1	32.7 µM	–
O=C(Nc1cccc(OP(=O)(O)O)c1)c1ccc(NCc2ccc(-c3ccc(Cl)cc3)cc2)c(CC2CCCCC2)c1	332 µM	–

Compound	IC50 (Protein phosphatase 1D)	other results
COC(=O)c1ccc(NCc2cccc(C(=O)O)c2)c(CCC2CCCCC2)c1	48.4 µM	–
COC(=O)c1ccc(NCc2cccc(C(=O)O)c2)c(CC2CCCCC2)c1	54.1 µM	–
COc1cccc(CNc2ccc(C(=O)Nc3cccc(OP(=O)(O)O)c3)cc2CC2CCCCC2)c1	139 µM	–
O=C(Nc1cccc(OP(=O)(O)O)c1)c1ccc(NCc2ccc(-c3cccc(F)c3)cc2)c(CC2CCCCC2)c1	30 µM	–
O=C(Nc1cccc(OP(=O)(O)O)c1)c1ccc(NCc2cccnc2)c(CC2CCCCC2)c1	105 µM	–
Nc1ccccc1CC1CCCCC1	–	inhibition [2]: inactive
O=C(Nc1cccc(OP(=O)(O)O)c1)c1ccc(NCc2ccc(F)cc2)cc1	683 µM	–
O=C(Nc1cccc(OP(=O)(O)O)c1)c1ccc(NCc2cccc(F)c2)c(CC2CCCCC2)c1	28.5 µM	–
O=C(Nc1cccc(OP(=O)(O)O)c1)c1ccc(NC(=O)c2cccc(CNc3cccc(Cl)c3)c2)c(CC2CCCCC2)c1	7.2 µM	inhibition [3]: inactive
O=C(Nc1cccc(OP(=O)(O)O)c1)c1ccc(NCc2ccc(F)cc2)c(Cc2ccccc2)c1	63 µM	–
CCCCC(CCCC)CNc1ccc(C(=O)Nc2cccc(OP(=O)(O)O)c2)cc1CC1CCCCC1	512 µM	–
O=C(Nc1cccc(OP(=O)(O)O)c1)c1ccc(NCc2ccc(F)cc2)c(CC2CCCCC2)c1	28.1 µM	–
COc1cc(OC)cc(-c2ccc(CNc3ccc(C(=O)Nc4cccc(OP(=O)(O)O)c4)cc3CC3CCCCC3)cc2)c1	18 µM	–
O=C(O)c1cccc(CNc2ccccc2CCC2CCCCC2)c1	–	inhibition [1]: 88%
O=C(Nc1cccc(Cl)c1)c1cccc(CNc2ccc(C(=O)Nc3cccc(O)c3)cc2CCC2CCCCC2)c1	1600 µM	–
O=C(CCCC1CCCCC1)NCCCO	–	inhibition [1]: 1%
O=C(Nc1ccc(OP(=O)(O)O)cc1)c1ccc(NCc2ccc(F)cc2)c(CC2CCCCC2)c1	29 µM	–
O=C(Nc1cccc(OP(=O)(O)O)c1)c1ccc(NCCCc2ccccc2)c(CC2CCCCC2)c1	105 µM	–
